33 molecules from ChEMBL document CHEMBL1145197 (J Med Chem, 2005) can be followed below.

The structures appear in SMILES notation.

Data set [1] has as its target T1, Cannabinoid receptor 1 (Homo sapiens, UniProt P21554). The data set is described as follows: In vitro cannabinoid receptor 1 antagonism of [3H]arachidonic acid release by CHO cells. Format: functional, cell-based. The note with it: read-out: pA2 (converted).
A further data set has as its target P-glycoprotein (ABCB1) (Homo sapiens, UniProt P08183). Put plainly: P-glycoprotein (Pgp) factor was expressed as the ratio ofthe bottom to top transport and top to bottom transport. Format: functional. As to conditions: not told.
Data set [2] deals with ATP-dependent translocase ABCB1 (Homo sapiens, UniProt P08183). Put plainly: Membrane passage was expressed as mean percentage of compound transported from bottom to top and from top to bottom at 3 hr after adding the compound. It is filed as functional.
ATP-dependent translocase ABCB1, sequence (P08183 whole entry): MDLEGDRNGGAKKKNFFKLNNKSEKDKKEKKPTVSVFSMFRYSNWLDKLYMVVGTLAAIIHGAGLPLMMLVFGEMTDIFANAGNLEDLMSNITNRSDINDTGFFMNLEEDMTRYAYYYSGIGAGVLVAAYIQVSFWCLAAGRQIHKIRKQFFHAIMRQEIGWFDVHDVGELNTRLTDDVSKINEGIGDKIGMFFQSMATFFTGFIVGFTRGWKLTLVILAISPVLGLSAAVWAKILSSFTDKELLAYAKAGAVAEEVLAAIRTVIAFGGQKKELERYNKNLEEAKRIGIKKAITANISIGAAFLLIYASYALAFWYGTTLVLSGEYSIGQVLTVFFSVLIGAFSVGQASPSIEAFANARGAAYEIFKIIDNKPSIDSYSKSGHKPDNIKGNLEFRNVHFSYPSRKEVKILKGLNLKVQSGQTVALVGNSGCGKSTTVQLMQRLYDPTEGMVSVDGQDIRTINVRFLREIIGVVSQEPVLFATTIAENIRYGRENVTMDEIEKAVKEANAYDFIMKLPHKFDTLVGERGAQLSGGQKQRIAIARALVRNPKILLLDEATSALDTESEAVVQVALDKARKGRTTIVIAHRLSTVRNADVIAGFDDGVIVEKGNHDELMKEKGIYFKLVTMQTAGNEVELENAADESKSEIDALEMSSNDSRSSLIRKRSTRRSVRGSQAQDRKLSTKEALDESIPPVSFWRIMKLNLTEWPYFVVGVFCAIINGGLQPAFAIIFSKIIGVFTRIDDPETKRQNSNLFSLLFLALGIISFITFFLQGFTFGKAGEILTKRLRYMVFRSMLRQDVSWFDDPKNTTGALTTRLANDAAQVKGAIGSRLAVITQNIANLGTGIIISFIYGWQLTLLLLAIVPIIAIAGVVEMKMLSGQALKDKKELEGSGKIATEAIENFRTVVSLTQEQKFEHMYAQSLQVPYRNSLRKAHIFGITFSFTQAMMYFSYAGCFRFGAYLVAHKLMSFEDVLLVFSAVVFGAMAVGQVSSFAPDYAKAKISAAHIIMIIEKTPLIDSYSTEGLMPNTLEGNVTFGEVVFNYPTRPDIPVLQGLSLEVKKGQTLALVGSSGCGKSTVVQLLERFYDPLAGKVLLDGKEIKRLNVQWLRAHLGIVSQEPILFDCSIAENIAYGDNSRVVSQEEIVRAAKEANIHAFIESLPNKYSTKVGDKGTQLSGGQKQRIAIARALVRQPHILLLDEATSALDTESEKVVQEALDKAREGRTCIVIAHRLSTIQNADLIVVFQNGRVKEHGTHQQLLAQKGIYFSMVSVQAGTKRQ
A further data set relates to Rattus norvegicus. Put plainly: In vivo effective dose to produce antagonism of CB agonist (CP-55940) induced hypotension in rat.
For data set [3], the target named is T1, Cannabinoid receptor 1. Format: cell-based, CHO.
For the next data set, the target named is Cannabinoid receptor 2 (Homo sapiens, UniProt P34972). The data set is described as follows: In vitro displacement of CP-55940 binding to human CB2 receptor expressed in CHO cells. It is filed as cell-based. Summed up:
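Radioligand binding on CHO cells stably expressing recombinant human CB2 receptor; affinity given as Ki (nM).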

For a further data set, the system named is Mus musculus. The data set is described as follows: In vivo effective dose to produce antagonism of CB agonist (WIN-55212) induced hypothermia in mouse.

P-glycoprotein (ABCB1), sequence (P08183 whole entry): as above
Cannabinoid receptor 2, sequence (P34972 whole entry): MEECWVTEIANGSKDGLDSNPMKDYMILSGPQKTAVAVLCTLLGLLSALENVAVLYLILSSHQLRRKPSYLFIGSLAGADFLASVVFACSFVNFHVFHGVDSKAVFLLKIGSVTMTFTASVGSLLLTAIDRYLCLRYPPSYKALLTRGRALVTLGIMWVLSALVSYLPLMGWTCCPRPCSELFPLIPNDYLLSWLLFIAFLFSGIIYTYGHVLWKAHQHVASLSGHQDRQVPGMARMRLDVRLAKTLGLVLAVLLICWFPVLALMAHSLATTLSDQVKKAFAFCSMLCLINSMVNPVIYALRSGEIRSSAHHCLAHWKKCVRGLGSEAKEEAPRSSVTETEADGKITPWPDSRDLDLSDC
T1 sequence (P21554 whole entry): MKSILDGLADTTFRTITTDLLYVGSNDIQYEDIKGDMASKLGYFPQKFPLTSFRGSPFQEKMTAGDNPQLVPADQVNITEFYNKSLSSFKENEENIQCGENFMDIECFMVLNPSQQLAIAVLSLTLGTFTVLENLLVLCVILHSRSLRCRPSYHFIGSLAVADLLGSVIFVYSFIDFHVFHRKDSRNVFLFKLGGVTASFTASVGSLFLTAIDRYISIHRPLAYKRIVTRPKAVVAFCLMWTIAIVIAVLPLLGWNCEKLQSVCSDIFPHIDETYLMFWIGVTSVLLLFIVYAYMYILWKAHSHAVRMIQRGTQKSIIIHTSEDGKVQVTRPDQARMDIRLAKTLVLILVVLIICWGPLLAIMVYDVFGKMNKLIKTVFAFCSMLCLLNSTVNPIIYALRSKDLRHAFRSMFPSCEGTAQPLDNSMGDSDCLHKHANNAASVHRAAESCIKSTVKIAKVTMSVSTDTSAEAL

With `O=C(NN1CCCCC1)c1nc(-c2ccc(Cl)cc2Cl)c(-c2ccc(Cl)cc2)s1`, the Kb on Cannabinoid receptor 1 [1] was 7.94 nM. Also, the efflux ratio at P-glycoprotein (ABCB1) worked out at 1.7. Moreover, in data set [2], the Transport is 8.3%. The molecule further came in with an ED50 in the data set with Rattus norvegicus of over 30 mg/kg. Further, the Ki at Cannabinoid receptor 1 [3] stood at 227 nM; at Cannabinoid receptor 2 it was 5840 nM.
On to `Cc1c(C(=O)NN2CCCCC2)nc(-c2ccc(Cl)cc2Cl)n1-c1ccc(Br)cc1`, for which the Kb on Cannabinoid receptor 1 [1] is 3.16 nM. Further, the inhibition constant (Ki) on Cannabinoid receptor 1 [3] stood at 60 nM; at Cannabinoid receptor 2 it was 489 nM.
As for `O=C(NN1CCCCC1)c1nc(-c2ccc(Cl)cc2Cl)n(-c2ccc(Cl)cc2)c1Br`, the Kb on Cannabinoid receptor 1 [1] was 3.98 nM. The inhibitory constant (Ki) on Cannabinoid receptor 1 [3] worked out at 23 nM; on Cannabinoid receptor 2 it was 746 nM.
Consider `Cc1c(C(=O)NCc2ccc(C(F)(F)F)cc2)nc(-c2ccc(Cl)cc2Cl)n1-c1ccc(Cl)cc1`, for which the Ki is 171 nM on Cannabinoid receptor 1 [3] and 1980 nM on Cannabinoid receptor 2.
As for `Cc1c(C(=O)NC2CC3CCC2C3)nc(-c2ccc(Cl)cc2Cl)n1-c1ccc(Cl)cc1` (stereo not given), the Kb at Cannabinoid receptor 1 [1] was 0.794 nM. Moreover, the Ki at Cannabinoid receptor 1 [3] worked out at 19 nM; on Cannabinoid receptor 2, 54 nM.
Turning to `N#Cc1c(C(=O)NN2CCCCC2)nc(-c2ccc(Cl)cc2Cl)n1-c1ccc(Cl)cc1`, the Ki on Cannabinoid receptor 1 [3] amounted to 30 nM; on Cannabinoid receptor 2 it was 1590 nM.
On to `Cc1c(C(=O)NN2CCCCC2)nc(-c2ccc(Cl)cc2Cl)n1-c1ccc(C(F)(F)F)cc1`, for which the Kb on Cannabinoid receptor 1 [1] is 2.51 nM. Further, the Ki was 29 nM on Cannabinoid receptor 1 [3] and 634 nM on Cannabinoid receptor 2.
In the same order, the values of `O=C(NN1CCCCC1)c1nc(-c2ccc(Cl)cc2Cl)n(-c2ccc(Cl)cc2)c1CF` are 1.26 nM, 36 nM and 906 nM.
For `Cc1c(C(=O)NC2CCCC2)nc(-c2ccc(Cl)cc2Cl)n1-c1ccc(Cl)cc1`, the Ki amounted to 33 nM at Cannabinoid receptor 1 [3] and 357 nM at Cannabinoid receptor 2.
In the case of `Cc1c(C(=O)NN2CCCCC2)nc(-c2ccc(Cl)cc2Cl)n1-c1ccc(Cl)cn1`, affinity on Cannabinoid receptor 2 was put at a Ki of 758 nM.
For the molecule `CCc1c(C(=O)NN2CCCCC2)nc(-c2ccc(Cl)cc2Cl)n1-c1ccc(Cl)cc1`, the Kb at Cannabinoid receptor 1 [1] was 1 nM. Also, the LED in the data set with Mus musculus was determined as 30 mg/kg. In the data set with Rattus norvegicus, it took a dose of 15.8 mg/kg to reach the 50% effect level (ED50). The values for the Ki on Cannabinoid receptor 1 [3] and on Cannabinoid receptor 2 were 14 nM and 430 nM, respectively.
Molecule `Cc1c(C(=O)NN2CCCCC2)nn(-c2ccc(Cl)cc2Cl)c1-c1ccc(Cl)cc1` [RIMONABANT] had a Transport in data set [2] of 17.2%. In addition, in the data set with Mus musculus, the LED turned out to be 3 mg/kg. In the data set on Rattus norvegicus, this molecule showed an ED50 of 3.2 mg/kg.
On to `Cc1c(C(=O)NN2CCCCCC2)nc(-c2ccc(Cl)cc2Cl)n1-c1ccc(Cl)cc1`, for which the Kb on Cannabinoid receptor 1 [1] was 2 nM. For the same molecule, the Ki on Cannabinoid receptor 1 [3] is 64 nM; at Cannabinoid receptor 2 it was 505 nM.
Regarding `O=C(NN1CCCCC1)c1nc(-c2ccc(Cl)cc2)n(-c2ccc(Cl)cc2Cl)n1`, on Cannabinoid receptor 1 [1], the Kb is 25.1 nM. Besides, the Ki on Cannabinoid receptor 1 [3] turned out to be 382 nM; on Cannabinoid receptor 2, 5440 nM.
`Cc1c(C(=O)N2CCc3ccccc3C2)nc(-c2ccc(Cl)cc2Cl)n1-c1ccc(Cl)cc1`: the values for the Ki at Cannabinoid receptor 1 [3] and on Cannabinoid receptor 2 were 34 nM and 696 nM, respectively.
For `Cc1c(C(=O)NN2CCCCC2)nc(-c2ccc(Cl)cc2Cl)n1-c1ccc(F)cc1`, the Ki on Cannabinoid receptor 1 [3] turned out to be 52 nM; on Cannabinoid receptor 2 it was 765 nM.
As for `COc1ccc(-n2c(-c3ccc(Cl)cc3Cl)nc(C(=O)NN3CCCCC3)c2C)cc1`, at Cannabinoid receptor 1 [1], the Kb was 2 nM. For the same molecule, the inhibition constant Ki at Cannabinoid receptor 1 [3] worked out at 106 nM; at Cannabinoid receptor 2, 326 nM.
Take `Cc1c(C(=O)NC2CCCCCC2)nc(-c2ccc(Cl)cc2Cl)n1-c1ccc(Cl)cc1`: the Ki on Cannabinoid receptor 1 [3] was determined as 35 nM; at Cannabinoid receptor 2, 349 nM.
As for `Cc1c(C(=O)NC2CCCCC2)nc(-c2ccc(Cl)cc2Cl)n1-c1ccc(Cl)cc1`, at Cannabinoid receptor 1 [1], the Kb was 0.794 nM. Also, the values for the Ki on Cannabinoid receptor 1 [3] and on Cannabinoid receptor 2 were 35 nM and 160 nM, respectively.
In the case of `Cl.Cl.O=C(NN1CCCCC1)c1nc(-c2ccc(Cl)cc2Cl)n(-c2ccc(Cl)cc2)n1`, on Cannabinoid receptor 1 [1], the Kb was 5.01 nM. For the same molecule, the efflux ratio at P-glycoprotein (ABCB1) came to 1.5. This molecule also yielded a Transport in data set [2] of 28.3%. The same molecule yielded an LED in the data set with Mus musculus of over 30 mg/kg. The same molecule yielded an ED50 in the data set with Rattus norvegicus of 23.6 mg/kg. In addition, the Ki was 356 nM on Cannabinoid receptor 1 [3] and 3560 nM on Cannabinoid receptor 2.
For `Cc1c(C(=O)N[C@H]2CC[C@H](O)CC2)nc(-c2ccc(Cl)cc2Cl)n1-c1ccc(Cl)cc1`, the Kb on Cannabinoid receptor 1 [1] was 50.1 nM. The figures for the inhibition constant (Ki) on Cannabinoid receptor 1 [3] and on Cannabinoid receptor 2 were 399 nM and 3470 nM, respectively.
For the molecule `CCN(CC)C(=O)c1nc(-c2ccc(Cl)cc2Cl)n(-c2ccc(Cl)cc2)c1C`, on Cannabinoid receptor 1 [1], the Kb is 39.8 nM. Moreover, the results for the inhibition constant (Ki) at Cannabinoid receptor 1 [3] and at Cannabinoid receptor 2 were 828 nM and 2520 nM, respectively.
In the case of `O=C(NN1CCCCC1)c1nc(-c2ccc(Cl)cc2)c(-c2ccc(Cl)cc2Cl)s1`, the Kb at Cannabinoid receptor 1 [1] was 63.1 nM. Moreover, the Ki on Cannabinoid receptor 1 [3] is over 1000 nM; at Cannabinoid receptor 2, 4670 nM.
In the same order, the values of `O=C(NN1CCCCC1)c1nc(-c2ccc(Cl)cc2Cl)n(-c2ccc(Cl)cc2)c1Cl` are 3.16 nM, 27 nM and 823 nM.
In the same order, the values of `Cc1c(C(=O)OC(C)(C)C)nc(-c2ccc(Cl)cc2Cl)n1-c1ccc(Cl)cc1` are 2.51 nM, 94 nM and 815 nM.
With `Cc1c(C(=O)NN2CCCCC2)nc(-c2ccc(Cl)cc2)n1-c1ccc(Cl)cc1Cl`, the Kb at Cannabinoid receptor 1 [1] is 20 nM. For the same molecule, the median effective dose (ED50) in the data set on Rattus norvegicus is over 30 mg/kg. The results for the Ki on Cannabinoid receptor 1 [3] and on Cannabinoid receptor 2 were 403 nM and 208 nM, respectively.
Regarding `Cc1c(C(=O)NN2CCCCC2)nc(-c2ccc(Cl)cc2Cl)n1-c1ccc(Cl)cc1`, at Cannabinoid receptor 1 [1], the Kb is 2.51 nM. Also, the efflux ratio at P-glycoprotein (ABCB1) was 1.2. Besides, the Transport in data set [2] is given as 24.2%. In addition, in the data set on Mus musculus, the LED was 10 mg/kg. The molecule further returned an ED50 in the data set with Rattus norvegicus of 2.4 mg/kg. Moreover, the affinity on Cannabinoid receptor 2, expressed as Ki, was 608 nM.
On to `Cc1c(C(=O)N2CCC(O)CC2)nc(-c2ccc(Cl)cc2Cl)n1-c1ccc(Cl)cc1`, for which affinity at Cannabinoid receptor 2 was put at a Ki of 3960 nM.
Regarding `Cc1c(C(=O)NN2CC3CCCC3C2)nc(-c2ccc(Cl)cc2Cl)n1-c1ccc(Cl)cc1` (stereo not given), the figures for the Ki at Cannabinoid receptor 1 [3] and at Cannabinoid receptor 2 were 40 nM and 1410 nM, respectively.
`Cc1c(C(=O)NN2CCOCC2)nc(-c2ccc(Cl)cc2Cl)n1-c1ccc(Cl)cc1`: the Ki on Cannabinoid receptor 1 [3] was found to be 197 nM; at Cannabinoid receptor 2 it was 3300 nM.
Consider `Cc1c(C(=O)NOC(C)(C)C)nc(-c2ccc(Cl)cc2Cl)n1-c1ccc(Cl)cc1`, for which the Kb on Cannabinoid receptor 1 [1] was 6.31 nM. Besides, the results for the Ki on Cannabinoid receptor 1 [3] and on Cannabinoid receptor 2 were 333 nM and 242 nM, respectively.
As to `O=C(NN1CCCCC1)c1cn(-c2ccc(Cl)cc2)c(-c2ccc(Cl)cc2Cl)n1`, the LED in the data set with Mus musculus was over 30 mg/kg. This molecule also yielded an ED50 in the data set on Rattus norvegicus of 11.7 mg/kg. Moreover, the Ki on Cannabinoid receptor 1 [3] came out at 23 nM; at Cannabinoid receptor 2, 542 nM.
For the molecule `Cc1c(C(=O)NN2CCCC2)nc(-c2ccc(Cl)cc2Cl)n1-c1ccc(Cl)cc1`, the figures for the Ki at Cannabinoid receptor 1 [3] and on Cannabinoid receptor 2 were 27 nM and 774 nM, respectively.

As usually defined, the efflux ratio is the permeability from basolateral to apical divided by that in the opposite direction, in the common usage. What is called ED50 is the dose that gives a 50% effect, or the effect in half of the subjects. Usually Ki stands for the equilibrium dissociation constant of an inhibitor or competing ligand from its target. A low value points to higher affinity.
